Source: ChEMBL document CHEMBL1136910, “Acetoxybenzhydrols as highly active and stable analogues of 1'S-1'-acetoxychavicol, a potent antiallergic principal from Alpinia galanga” (Bioorg Med Chem Lett, 2009)
Where a name gives a salt, the structure may show the parent alone.

Legend:
Assay type in all cases: functional, cell-based
RBL-2H3 [1] = assay: Antiallergic activity against antigen-IgE-mediated degranulation in rat RBL2H3 cells assessed as inhibition of DNP-BSA-induced beta-hexosaminidase release preincubated for 10 mins before DNP-BSA challenge measured after 10 mins
Outline: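 Test sample was added to each RBL-2H3 well 10 min before DNP-BSA challenge. β-Hexosaminidase released into the medium was determined 10 min after challenge.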

RBL-2H3 [2] = assay: Antiallergic activity against antigen-IgE-mediated degranulation in rat RBL2H3 cells assessed as inhibition of DNP-BSA-induced IL4 release preincubated for 10 mins before DNP-BSA challenge measured after 4 hrs
Outline: (§1)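 Test sample was added to each RBL-2H3 well 10 min before DNP-BSA challenge. TNF-α and IL-4 released into the medium were measured 4 h after challenge.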

RBL-2H3 [3] = assay: Antiallergic activity against antigen-IgE-mediated degranulation in rat RBL2H3 cells assessed as inhibition of DNP-BSA-induced TNFalpha release preincubated for 10 mins before DNP-BSA challenge measured after 4 hrs; outline: as §1

Structure (SMILES)	IC50 (RBL-2H3 [1])	IC50 (RBL-2H3 [2])	IC50 (RBL-2H3 [3])
CC(C)C(=O)Oc1ccc(C(OC(=O)C(C)C)c2ccccc2)cc1 (stereo unspecified)	> 100 µM		
C=CC(=O)Oc1ccc(C(OC(=O)C=C)c2ccccc2)cc1 (stereo unspecified)	28 µM		
COC(=O)Oc1ccc(C(OC(=O)OC)c2ccccc2)cc1 (stereo unspecified)	18 µM		
CCC(=O)Oc1ccc(C(OC(=O)CC)c2ccccc2)cc1 (stereo unspecified)	38 µM		
CN1CCC(=C2c3ccccc3CC(=O)c3sccc32)CC1 [KETOTIFEN FUMARATE]	158 µM		
O=COc1ccc(C(OC=O)c2ccccc2)cc1 (stereo unspecified)	> 100 µM		
CC(=O)Oc1ccc(C(OC(=O)c2ccccc2)c2ccccc2)cc1 (stereo unspecified)	17 µM	23 µM	28 µM

More lines, now with the values ahead:

IC50 (RBL-2H3 [1])	IC50 (RBL-2H3 [2])	IC50 (RBL-2H3 [3])	Structure (SMILES)
> 100 µM			CC(=O)Oc1ccc(C(O)c2ccccc2)cc1 (stereo unspecified)
6.5 µM	12 µM	11 µM	COC(=O)OC(c1ccccc1)c1ccc(OC(C)=O)cc1 (stereo unspecified)
36 µM			CC(=O)Oc1ccc(C(OC(=O)C(C)(C)C)c2ccccc2)cc1 (stereo unspecified)
27 µM			CC(=O)Oc1ccc(C(OC(=O)C(C)C)c2ccccc2)cc1 (stereo unspecified)
14 µM			CC(=O)Oc1ccc(C(OC(C)=O)c2ccccc2)cc1 (stereo unspecified)
